ChEMBL document CHEMBL1926522, “PEG-SO(3)H catalyzed synthesis and cytotoxicity of α-aminophosphonates” (Eur J Med Chem, 2012)

Experiments:
K562 [1] = assay: Growth inhibition of human K562 cells at 10 uM after 24 hrs by MTT assay relative to control; type: functional; conditions: K562, 24 h, read-out: GI
How it was run: (§1)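 Exponentially growing cells in RPMI-1640 with 10% heat-inactivated FBS, 37 °C, 5% CO2. Treated 24 h at the single stated concentration. MTT (5 mg/mL in PBS) added for 2 h at 37 °C, then DMSO. Percent proliferation inhibition was calculated versus control. Independent experiments in duplicate, values averaged from two determinations.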

COLO 205 [2] = assay: Growth inhibition of human COLO205 cells at 10 uM after 24 hrs by MTT assay relative to control; type: functional; conditions: COLO 205, 24 h, read-out: GI; how it was run: as §1
K562 [3] = assay: Growth inhibition of human K562 cells at 1 uM after 24 hrs by MTT assay relative to control; type: functional; conditions: K562, 24 h, read-out: GI; how it was run: as §1
K562 [4] = assay: Cytotoxicity against human K562 cells after 24 hrs by MTT assay; type: functional, cell-based; conditions: K562, 24 h
How it was run: (§2)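 Cells from NCCS Pune, grown in RPMI-1640 with 10% heat-inactivated FBS, penicillin/streptomycin and glutamine at 37 °C, 5% CO2. Cells were washed with PBS and exposed for 24 h, first at 1, 10 and 100, then at 2–64. MTT (5 mg/mL in PBS) added for 2 h, then DMSO. IC50 read graphically from concentration vs % inhibition plot. Each point is the average of two determinations.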

COLO 205 [5] = assay: Cytotoxicity against human COLO205 cells after 24 hrs by MTT assay; type: functional, cell-based; conditions: COLO 205, 24 h; how it was run: as §2
[6] = Growth inhibition of human HEK293 cells at 10 uM after 24 hrs by MTT assay relative to control; type: cell-based; conditions: read-out: GI; how it was run: as §1
COLO 205 [7] = assay: Growth inhibition of human COLO205 cells at 1 uM after 24 hrs by MTT assay relative to control; type: functional; conditions: COLO 205, 24 h, read-out: GI; how it was run: as §1
[8] = Growth inhibition of human HEK293 cells at 1 uM after 24 hrs by MTT assay relative to control; type: cell-based; conditions: read-out: GI; how it was run: as §1
[9] = Lipophilicity, log P of the compound; type: physicochemical; conditions: octanol/water

logP [9] | Structure (SMILES) | inhibition of growth at 10 µM (K562 [1]) [%] | inhibition of growth at 10 µM (COLO 205 [2]) [%] | inhibition of growth at 1 µM (K562 [3]) [%] | IC50 (K562 [4]) [µM] | IC50 (COLO 205 [5]) [µM] | inhibition at 24 h, 10 µM [6] [%] | inhibition of growth at 1 µM (COLO 205 [7]) [%] | inhibition at 24 h, 1 µM [8] [%]
 | CCOP(=O)(OCC)C(Nc1nc2ccc([N+](=O)[O-])cc2s1)c1ccc(-c2ccncc2)cc1 (configuration not stated) | 18.9 | 48.1 | 0.9 | 31 | 10 | 0.3 | 34.4 | 0
 | CCOP(=O)(OCC)C(Nc1ccncc1)c1ccc(-c2ccncc2)cc1 (configuration not stated) | 15.7 | 53.4 | 0 | 32 | 10 | 1.9 | 14 | 0.5
 | CCOP(=O)(OCC)C(Nc1nccs1)c1ccc(-c2ccncc2)cc1 (configuration not stated) | 24 | 47.9 | 0 | 24 | 10 | 2.5 | 37.1 | 1
 | CCOP(=O)(OCC)C(Nc1ccc(Cl)c([N+](=O)[O-])c1)c1ccc(-c2ccncc2)cc1 (configuration not stated) | 24.9 | 45.1 | 14.3 | 19 | 12 | 3.4 | 35 | 1.2
4.55 | CCOP(=O)(OCC)C(NCc1cccnc1)c1ccc(-c2ccncc2)cc1 (configuration not stated) | 48.4 | 60.1 | 26 | 10 | 8 | 3.6 | 27.6 | 3.1
 | CCOP(=O)(OCC)C(Nc1ccc(F)c(Cl)c1)c1ccc(-c2ccncc2)cc1 (configuration not stated) | 26.2 | 47 | 26 | 22 | 10 | 1.2 | 44.5 | 0.2
5.72 | CCOP(=O)(OCC)C(Nc1cccc(Br)c1)c1ccc(-c2ccncc2)cc1 (configuration not stated) | 53.8 | 71.6 | 41.7 | 10 | 5 | 2.3 | 31.3 | 1
 | CCOP(=O)(OCC)C(Nc1ccccc1)c1ccc(-c2ccncc2)cc1 (configuration not stated) | 0 | 31 | 0 | > 100 | 18 | 0 | 18.1 | 0
 | CCOP(=O)(OCC)C(Nc1cccc([N+](=O)[O-])c1)c1ccc(-c2ccncc2)cc1 (configuration not stated) | 25.8 | 41.1 | 0 | 20 | 14 | 1.2 | 39.5 | 0
 | CCOP(=O)(OCC)C(Nc1nc2ccccc2s1)c1ccc(-c2ccncc2)cc1 (configuration not stated) | 15.7 | 41 | 0 | 35 | 15 | 2.5 | 36.6 | 2.5
